Experimental data as given in ChEMBL document CHEMBL4270658, “Synthesis, in vitro and in vivo biological evaluation, COX-1/2 inhibition and molecular docking study of indole-N-acylhydrazone derivatives” (Bioorg Med Chem, 2018).

How the values were obtained:
[1] = system: Splenocyte; test: Immunomodulatory activity in BALB/c mouse splenocytes assessed as inhibition of concanavalin A-induced lymphocyte proliferation by measuring [methyl-3H]-thymidine uptake at 50 uM after 48 hrs; format: functional
Summary of the method: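 BALB/c splenocytes (5×10⁶ cells/well) in DMEM, triplicate, with concanavalin A (2 μg mL⁻¹) ± compound 48 h at 37 °C, 5% CO₂, then 1 μCi [methyl-³H]thymidine for 12 h; inhibition from thymidine uptake relative to control; dexamethasone positive control.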

[2] = Cytotoxicity against mouse J774 macrophages after 72 hrs by Alamar Blue assay; format: cell-based

Structure (SMILES)	inhibition at 50 µM [1]	CC50 at 72 h [2]
N#CCC(=O)N/N=C/c1c[nH]c2c1ccc1ccccc12	1.2%	78.5 µM
COc1ccc2[nH]cc(/C=N/NC(=O)CC#N)c2c1	43.7%	101 µM
C[C@@H]1C[C@H]2[C@@H]3CCC4=CC(=O)C=C[C@]4(C)[C@@]3(F)[C@@H](O)C[C@]2(C)[C@@]1(O)C(=O)CO [DEXAMETHASONE]	74.6%	–
N#CCC(=O)N/N=C/c1c[nH]c2cccc([N+](=O)[O-])c12	31%	66 µM
Cc1ccc2[nH]cc(/C=N/NC(=O)CC#N)c2c1	15.4%	200 µM
N#CCC(=O)N/N=C/c1c[nH]c2ccc(C#N)cc12	25.7%	69.4 µM
